# Screening data as filed in PubChem.
# T cruzi growth-1 = T. cruzi proliferation inhibition; T. cruzi beta-gal in NIH3T3, GalScreen luminescence, 90 h; inhibition, % at 8.34 µM; hit rate 5.9% among 77,000;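 active means mean inhibition above about 93%, with at least 55% of replicates each passing it, limit read from the data, passing the limit was not always enough; inconclusive means only one of those two conditions holds; inactive means neither condition holds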
# GASC1 inh = blocks human GASC-1 (KDM4C) demethylase activity; Q9H3R0; hit rate 0.15% among 96,000; inhibition, % at 12.5 µM; GST-KDM4C 2-372, H3K9me3 peptide, LANCE TR-FRET; AID 720574;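 active means mean replicate inhibition above about 25%, with at least 55% of replicates also reaching it, limit read from the data, passing the limit was not always enough; inconclusive means only one of those two conditions met; inactive means neither condition met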
# Target sequence (Q9H3R0 2-372 limits assumed): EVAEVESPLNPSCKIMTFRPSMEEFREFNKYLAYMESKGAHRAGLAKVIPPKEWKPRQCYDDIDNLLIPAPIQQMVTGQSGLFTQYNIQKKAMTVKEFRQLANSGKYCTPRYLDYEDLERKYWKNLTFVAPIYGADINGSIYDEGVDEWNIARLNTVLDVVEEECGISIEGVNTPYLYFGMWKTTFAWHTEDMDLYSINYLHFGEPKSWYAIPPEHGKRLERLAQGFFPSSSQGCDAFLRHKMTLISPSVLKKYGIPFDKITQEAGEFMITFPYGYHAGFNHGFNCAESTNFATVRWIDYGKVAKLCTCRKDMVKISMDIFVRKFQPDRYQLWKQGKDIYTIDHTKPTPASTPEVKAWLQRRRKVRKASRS
#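 System: N-terminal GST-fused human GASC-1 (KDM4C) fragment, residues 2-372 / Amount: 10 nM GST-KDM4C in enzyme reaction / Also added: H3K9me3 peptide with Fe(II)/2OG / Times: 30 min demethylation and 1 h detection at room temperature / Signal: LANCE TR-FRET / Read-out basis: Fall in 671/618 emission ratio as inhibition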
# IDH1 mut inh = IDH1 R132H (human) inhibition. IDH1 R132H reductase, diaphorase/resazurin fluorescence, 60 min. inhibition, % at 10 µM. hit rate 0.18% among 70,000. AID 624101; in the data active means inhibition above about 34%; inconclusive means no clear call, values can overlap the other calls; inactive means below about 11%
# Target sequence (O75874 whole entry R132H): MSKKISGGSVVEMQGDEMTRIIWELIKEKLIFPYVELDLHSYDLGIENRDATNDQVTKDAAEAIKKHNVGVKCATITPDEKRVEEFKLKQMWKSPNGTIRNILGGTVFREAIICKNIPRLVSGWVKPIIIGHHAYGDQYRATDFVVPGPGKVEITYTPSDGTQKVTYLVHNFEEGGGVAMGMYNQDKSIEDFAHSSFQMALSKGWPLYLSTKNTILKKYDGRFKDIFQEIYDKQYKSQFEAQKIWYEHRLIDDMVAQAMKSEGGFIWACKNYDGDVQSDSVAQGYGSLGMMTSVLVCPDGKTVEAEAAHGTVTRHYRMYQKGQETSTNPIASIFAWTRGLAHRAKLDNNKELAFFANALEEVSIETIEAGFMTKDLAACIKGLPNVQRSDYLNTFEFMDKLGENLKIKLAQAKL
# T cruzi growth-2 = inhibitors of T. cruzi proliferation; shares compounds with T cruzi growth-1; T. cruzi beta-gal in NIH3T3, GalScreen luminescence, 90 h; inhibition, % at 8.35 µM; hit rate 72% among 5,600; AID 651739;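 active means mean replicate inhibition above about 95% and at least 55% of replicates individually reaching it, limit read from the data; inconclusive means only one of the two criteria is met; inactive means neither criterion is met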
# T cruzi growth-3 = Trypanosoma cruzi proliferation inhibition; AID 651740; inhibition, % at 2.09 µM; hit rate 21% among 5,600; T. cruzi beta-gal in NIH3T3, GalScreen luminescence, 90 h; shares compounds with T cruzi growth-1;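 active means mean inhibition above about 95%, with at least 55% of replicates also reaching it, limit read from the data; inconclusive means meets just one of the two conditions; inactive means meets neither condition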
# 3T3 cytotox = kills mouse NIH/3T3 fibroblasts; shares compounds with T cruzi growth-1; NIH/3T3 viability, CellTiter-Glo ATP luminescence, 90 h; cytotoxicity (signal decrease), % at 8.35 µM; hit rate 14% among 5,600;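 active means mean signal decrease across replicates above about 35% based on untreated-well scatter, with enough replicates individually passing, limit read from the data; inconclusive means no rule stated though some were filed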
# 3T3 cytotox 2 = kills mouse NIH/3T3 fibroblasts. shares compounds with T cruzi growth-1. NIH/3T3 viability, CellTiter-Glo ATP luminescence, 90 h. inhibition, % at 24.9 µM. hit rate 56% among 5,600. AID 651744;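 active means mean loss of cell viability signal at or above a set limit, and enough replicates individually reaching it; inconclusive means meets only the mean limit or only the replicate share; inactive means meets neither condition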
# Numbers stand for hits; - = inactive; ? = inconclusive; . = not tested or not shown; + = active, no number. The sample as a whole holds a higher share of hits than the screen did.
SMILES,T cruzi growth-1,GASC1 inh,IDH1 mut inh,T cruzi growth-2,T cruzi growth-3,3T3 cytotox,3T3 cytotox 2
O=C(Cc1cccnc1)N1CCCCN2[C@@H](CO)[C@@H](c3ccc(C#CC4CC4)cc3)[C@@H]2C1,-,.,.,.,.,.,.
O=C(Cc1ccccc1)N1CCCCN2[C@@H](CO)[C@@H](c3ccc(C#CC4(O)CCCC4)cc3)[C@@H]2C1,-,-,.,.,.,.,.
C/C=C/c1ccc([C@H]2[C@H]3CN(C(=O)Cc4cccnc4)CCCCN3[C@H]2CO)cc1,-,-,.,.,.,.,.
COc1ccc(C#Cc2ccc([C@@H]3[C@@H](CO)N4CCCCN(C(=O)Cc5cccnc5)C[C@@H]34)cc2)cc1,108,-,.,113,-,-,103
CC(=O)c1c(C)n(Cc2ccccc2)c2c(Cl)c(Cl)c(Cl)c(OCC(=O)O)c12,.,.,-,.,.,.,.
O=C(Cc1cccnc1)N1CCCCN2[C@H](CO)[C@@H](c3ccc(C#CC4CC4)cc3)[C@H]2C1,-,.,.,.,.,.,.
O=C(O)[C@@H]1[C@@H](CO)[C@@H]2Cn3c(ccc(-c4ccccc4)c3=O)[C@H]1N2CC1CCCCC1,97,-,.,-,-,-,-
NCC(=O)Nc1ccc(Br)cc1C(=O)c1ccccc1,.,.,-,.,.,.,.
O=C(Cc1ccccc1)N1CCCCN2[C@@H](CO)[C@H](c3ccc(C#CC4(O)CCCC4)cc3)[C@@H]2C1,108.7,-,.,102.4,-,-,33.2
CC(C)C1(NC(=O)C2CC3c4cccc5[nH]cc(c45)CC3N(C)C2)OC2(O)C3CCCN3C(=O)C(Cc3ccccc3)N2C1=O (stereo not given),.,.,-,.,.,.,.
Cc1ccc(N2C(=O)NC(=O)C(CCc3ccccn3)(Cc3cccs3)C2=O)cc1 (stereo not given),.,.,-,.,.,.,.
Cc1ccc(-n2c(CNCc3cccnc3)nc3ccccc3c2=O)cc1,.,.,-,.,.,.,.
COc1ccc(C#Cc2ccc([C@@H]3[C@H](CO)N4CCCCN(C(=O)Cc5cccnc5)C[C@@H]34)cc2)cc1,112.1,-,.,106.6,-,39.0,103.7
O=C(Cc1ccccn1)N1CCCCN2[C@@H](CO)[C@H](c3ccc(C#Cc4ccccc4)cc3)[C@@H]2C1,114.3,-,.,109.3,-,38.8,105.3
COc1cccc(-c2ccc([C@@H]3[C@@H](CO)N4CCCCN(C(=O)Cc5ccncc5)C[C@@H]34)cc2)c1,-,-,.,.,.,.,.
N#Cc1cccc(-c2ccc([C@H]3[C@H](CO)N4CCCCN(C(=O)Cc5ccccc5)C[C@@H]34)cc2)c1,102,-,.,-,-,-,42
O=C(c1ccco1)c1cn(CCCOc2ccccc2)c2ccccc12,.,.,-,.,.,.,.
O=C(Cc1ccccc1)N1CCCCN2[C@H](CO)[C@@H](c3ccc(C#Cc4ccccc4)cc3)[C@H]2C1,118,-,.,97,-,58,105
COc1ccc(-c2ccc([C@@H]3[C@@H](CO)N4CCCCN(C(=O)Cc5ccccc5)C[C@H]34)cc2)cc1,?,-,.,97,-,-,105
C/C=C(\C)C(=O)O[C@H]1CC2C(=C1C)[C@H]1OC(=O)[C@](C)(O)[C@]1(O)[C@H](OC(=O)CCC)C[C@@]2(C)OC(C)=O (stereo not given in full),.,.,-,.,.,.,.
COc1ccc(-c2ccc([C@@H]3[C@@H](CO)N4CCCCN(C(=O)Cc5ccncc5)C[C@H]34)cc2)cc1,-,-,.,.,.,.,.
O=C(Cc1ccccn1)N1CCCCN2[C@H](CO)[C@H](c3ccc(C#Cc4ccccc4)cc3)[C@H]2C1,105.0,-,.,102.0,-,52.4,107.2
COCc1cc(OC(=O)N(C)C)nc(COc2ccc(Cl)cc2)n1,.,.,-,.,.,.,.
CO/C1=C/C(C)=C/[C@@H](C)[C@@H](O)[C@@H](C)C/C(C)=C/C=C\[C@H](OC)[C@@H]([C@@H](C)[C@@H](O)[C@H](C)[C@@]2(O)C[C@@H](O)[C@H](C)[C@@H](C(C)C)O2)OC1=O,.,.,-,.,.,.,.
O=C(Cc1cccnc1)N1CCCCN2[C@H](C1)[C@@H](c1ccc(/C=C/c3ccccc3)cc1)[C@@H]2CO,103,-,.,105,100,48,105
SMILES,T cruzi growth-1,GASC1 inh,IDH1 mut inh,T cruzi growth-2,T cruzi growth-3,3T3 cytotox,3T3 cytotox 2
O=C(Cc1ccccn1)N1CCCCN2[C@H](C1)[C@H](c1ccc(-c3ccccc3)cc1)[C@@H]2CO,-,-,.,.,.,.,.
COc1ccc2c(c1OC)CN1CCc3cc4c(cc3C1C2)OCO4 (stereo not given),.,.,-,.,.,.,.
COc1ccc(C#Cc2ccc([C@@H]3[C@H](CO)N4CCCCN(C(=O)Cc5ccncc5)C[C@@H]34)cc2)cc1,112,-,.,103,-,-,104
N#Cc1ccc(-c2ccc([C@@H]3[C@H](CO)N4CCCCN(C(=O)Cc5ccccc5)C[C@@H]34)cc2)cc1,-,-,.,.,.,.,.
CC(C)(CN)CNc1ccc([N+](=O)[O-])c2cccnc12,.,.,-,.,.,.,.
CCc1ccc(NC2=NCCS2)cc1,.,.,-,.,.,.,.
CCC(C)[C@H]1C(=O)O[C@H](C(C)C)C(=O)N(C)[C@@H](C(C)C)C(=O)O[C@H](C(C)C)C(=O)N(C)[C@@H](C(C)C)C(=O)O[C@H](C(C)C)C(=O)N1C (stereo not given in full),.,.,-,.,.,.,.
COc1ccc(C#Cc2ccc([C@H]3[C@H]4CN(C(=O)Cc5cccnc5)CCCCN4[C@H]3CO)cc2)cc1,104,-,.,104,-,-,99
COc1ccc(OC)c(NC(=S)NCCc2cnc[nH]2)c1,.,.,-,.,.,.,.
COc1ccc(C#Cc2ccc([C@H]3[C@H](CO)N4CCCCN(C(=O)Cc5cccnc5)C[C@@H]34)cc2)cc1,113,-,.,106,102,43,105
O=C(Cc1ccccc1)N1CCCCN2[C@H](C1)[C@@H](c1ccc(C#CC3(O)CCCC3)cc1)[C@@H]2CO,-,-,.,.,.,.,.
O=C(O)C1C2CCC(O2)C1C(=O)NCCc1ccccc1 (stereo not given),.,.,-,.,.,.,.
C=C1[C@@]23C(=O)O[C@H](C)[C@]24O[C@@]2(C(=C)[C@]5(C=CC(=O)OC5(C)C)CC[C@]32C)[C@H](O)[C@@]1(C)OC4=O,.,.,-,.,.,.,.
O=C(Cc1ccncc1)N1CCCCN2[C@@H](CO)[C@@H](c3ccc(C#CC4(O)CCCC4)cc3)[C@@H]2C1,109.6,-,.,-,-,-,-
O=C(Cc1ccccn1)N1CCCCN2[C@H](CO)[C@H](c3ccc(-c4ccccc4)cc3)[C@@H]2C1,?,-,.,102.8,-,-,-
CC(C)CC#Cc1ccc([C@@H]2[C@@H](CO)N3CCCCN(C(=O)Cc4ccccn4)C[C@H]23)cc1,-,-,.,.,.,.,.
O=C(Cc1ccccc1)N1CCCCN2[C@H](C1)[C@@H](c1ccc(-c3ccccc3)cc1)[C@@H]2CO,-,-,.,.,.,.,.
N#Cc1cccc(-c2ccc([C@@H]3[C@H](CO)N4CCCCN(C(=O)Cc5cccnc5)C[C@@H]34)cc2)c1,-,-,.,.,.,.,.
CC(C)(C)c1cc(C=C(C#N)C#N)cc(Br)c1O,.,.,-,.,.,.,.
C[C@@H]1CCOC(=O)C=CC=CC(=O)O[C@@H]2C[C@H]3O[C@@H]4C=C(CO)CC[C@]4(COC(=O)[C@H]1O)[C@]2(C)[C@]31CO1,.,.,-,.,.,.,.
CC(C)(C)ONC(=O)CN=[N+]=[N-],.,.,-,.,.,.,.
C/C=C/c1ccc([C@H]2[C@@H](CO)N3CCCCN(C(=O)Cc4ccncc4)C[C@@H]23)cc1,-,-,.,.,.,.,.
CC[C@@H]1/C=C\C=C\C[C@H](C)[C@@H](O)[C@](C)(O)C(=O)[C@H](C)[C@@H](O)[C@H](C)C(=O)[C@H](C)[C@@H](O)[C@H](C)/C=C/C(=O)O[C@H]2[C@@H](C)[C@@H](CC1)O[C@@]1(CC[C@@H](C)[C@@H](C[C@H](C)O)O1)[C@@H]2C,.,.,-,.,.,.,.
Cc1cccc(N2C(=O)NC(=O)C(CCc3ccncc3)(CCc3ccncc3)C2=O)c1,.,.,-,.,.,.,.
COc1cccc(-c2ccc([C@@H]3[C@H](CO)N4CCCCN(C(=O)Cc5ccncc5)C[C@@H]34)cc2)c1,?,-,.,-,-,-,35
O=C(Cc1ccccn1)N1CCCCN2[C@H](CO)[C@@H](c3ccc(C#Cc4ccccc4)cc3)[C@H]2C1,105.6,-,.,96.9,-,40.8,105.5
